Screening results as filed in PubChem BioAssay.
Only some compounds are listed: those with a hit (about 6.1% of all), similar ones and a draw of the others.
BB579 growth dn: reduces growth of yeast BB579 in restrictive medium. S. cerevisiae BB579 growth, OD615, 48 h. inhibition, % at 10 µM. 0.51% of 140,000 active. AID 804;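 active = inhibition above a set limit, 3 SD over the mean compound inhibition, cut at about 44% in these data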
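System: DeaD yeast strain BB579; buffer or medium: CSMM-D dextrose restrictive medium; technique: OD at 615 nm; schedule: 4 h cell preincubation, 48 h compound exposure, 30 °C humidified; doses: single 10 µM dose; controls: amphotericin B 10 µg/mL, positive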
Yeast lifespan up: extends the lifespan of yeast | 0.68% of 130,000 active | AID 775 | S. cerevisiae growth with nicotinamide, OD615; deaD strain in restrictive glucose medium | inhibition of the nicotinamide effect, % at 10 µM;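 active = inhibition above a set limit, placed 3 SD over the median of all compounds, cut at about 26% in these data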;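 note: 0% = nicotinamide-treated wells and 100% = cells grown without nicotinamide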
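System: DeaD-strain S. cerevisiae / Buffer or medium: CSMM-D, restrictive glucose (dextrose) synthetic minimal medium / Probe or stimulus: nicotinamide, 1.5 mM, co-present with compound / Compound: one concentration, 10 µM, DMSO 0.25% / Incubation: 48 h compound exposure at 30 °C, humidified / Technique: optical density (absorbance) at 615 nm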
DAT uptake mod: modulates human dopamine transporter uptake under cocaine | LLC-PK1 hDAT cells, [14C]-dopamine uptake with cocaine IC80; actives deviate in either direction | B-score at 10 µM | 1.3% of 110,000 active | AID 449768;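 active = Z score or B-score, a plate-position-corrected score, falls beyond the plate's 99.7% confidence bounds, in either direction; inactive = both scores lie inside the 99.7% bounds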;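 note: scored against the spread of the other compound wells on the same plate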
Target sequence (Q01959 whole entry, looked up): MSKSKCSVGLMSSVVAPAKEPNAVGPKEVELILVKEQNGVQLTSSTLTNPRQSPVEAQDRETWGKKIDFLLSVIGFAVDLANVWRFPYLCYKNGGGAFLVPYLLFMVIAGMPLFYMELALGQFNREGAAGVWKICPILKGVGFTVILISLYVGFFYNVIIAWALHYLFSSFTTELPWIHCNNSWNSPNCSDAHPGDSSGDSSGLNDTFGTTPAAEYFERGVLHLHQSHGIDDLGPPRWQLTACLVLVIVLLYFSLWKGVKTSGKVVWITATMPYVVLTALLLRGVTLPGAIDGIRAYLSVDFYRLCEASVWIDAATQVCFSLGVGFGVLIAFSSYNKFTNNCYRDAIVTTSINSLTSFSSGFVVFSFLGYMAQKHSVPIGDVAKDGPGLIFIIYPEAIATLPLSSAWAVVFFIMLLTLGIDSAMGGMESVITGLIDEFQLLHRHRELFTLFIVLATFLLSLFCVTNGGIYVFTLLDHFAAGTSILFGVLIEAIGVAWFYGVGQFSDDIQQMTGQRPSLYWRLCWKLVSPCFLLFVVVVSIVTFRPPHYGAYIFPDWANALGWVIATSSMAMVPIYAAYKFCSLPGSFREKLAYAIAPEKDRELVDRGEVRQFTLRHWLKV
RAM network inh: inhibitors of the yeast RAM network; S. cerevisiae dse1pr::URA3 reporter, 5-FOA growth OD615, 2 d; analog-sensitive cbk1-as2 kinase mutant strain; inhibition, % at 50 µM; 1.8% of 190,000 active;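 active = inhibition above a set limit, 3 SD over mean compound inhibition, cut at about 8.4% in these data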;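 note: 0% = DMSO-only wells with no growth and 100% = 10 µM 1-NA-PP1 full growth; inhibition rescues growth on 5-FOA so higher OD means more RAM inhibition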
Measles CPE: protection of cells from measles virus. Measles virus-infected cells, CPE protection, absorbance. protection (pct of control), % at 4 µM. 1.5% of 140,000 active. AID 841; in the data active = protection mostly above about 24%, no sharp cut-off; inactive = mostly below about 26%
WT yeast gro inh: growth inhibition of WT yeast, mitochondrial fusion screen; mitochondrial fusion phenotypic screen, WT strain; inhibition, % at 10 µM; 2.1% of 190,000 active; AID 1362; in the data active = inhibition above about 58%; tested in S. cerevisiae
* marks the source's active call; other numbers are inactive results; / = no result shown.

SMILES	BB579 growth dn	Yeast lifespan up	DAT uptake mod	RAM network inh	Measles CPE	WT yeast gro inh
CCc1ccc(C(=O)N2CCN(c3ccc(F)cc3)CC2)s1	-14	-21	2*	1	16	30
Cc1ccc(-c2nn(CC(=O)O)c(=O)c3ccccc23)cc1	-12	/	-1.2	1	15	5
Cc1ccc(S(=O)(=O)c2cc3ccccc3oc2=Nc2ccc3c(c2)OCCO3)cc1	-41	3	/	4	7	47
CC(C)[C@@H]1NC(=O)c2cc([N+](=O)[O-])cc(F)c2NCCC[C@@H](C(N)=O)NC(=O)[C@H](CO)NC1=O	-2	-4	-0.11	0	7	14
CCO[C@@H]1OC(C(=O)N2CCCCCCC2)=C[C@H](c2csc3ccccc23)[C@H]1CCCO	/	/	/	5	/	-9
CC(=C\C(=O)O)/C(=C/c1ccccc1)C(=O)O	-21	10	-0.5	-1	25*	18
O=C(c1cccs1)N(c1ccc(Br)cc1)C1C=CS(=O)(=O)C1 (stereo not given)	/	/	/	2	/	9
CC(C)OC(=O)c1ccc(Cn2nnc3ccccc3c2=O)cc1	-35	-6	-0.22	1	39*	1
COc1cc(Cl)cc(/C=C/c2ccc3ccccc3n2)c1OC(C)=O	-29	-3	/	5	12	60*
CCc1ccc(NC(=O)Cn2c3[n+](c4c(F)c(F)ccc42)CCCCC3)cc1	/	/	/	-1	/	3
CC(=O)c1cc2c(C)c(C(=O)c3ccccc3)oc2cc1O	-29	1	/	6	8	1
CCC(=O)NC(=S)Nc1ccc(NC(=O)c2ccco2)c(OC)c1	-21	-4	/	1	12	-8
O=C(Nc1cc(Cl)cc(Cl)c1)c1ccc(Cn2c(=O)[nH]c3ccsc3c2=O)cc1	-24	13	-1.3	8	9	13
O=C(N/N=C/c1ccccc1)c1c(O)c2ccccc2[nH]c1=O	-29	59*	/	0	7	1
Cc1onc(-c2ccccc2)c1C(=O)OCC(=O)Nc1cc(S(=O)(=O)N2CCOCC2)ccc1Cl	/	/	/	4	/	6
CCSc1ccc2cc(OC)ccc2[n+]1CC	/	/	/	-1	/	62*
CCN(CC)S(=O)(=O)c1ccc(NC(=O)CC(NC(C)=O)c2ccccc2)cc1 (stereo not given)	-65	-6	-0.055	1	5	-6
C=C(C)CNC(=S)N1CCN(C(c2ccccc2)c2ccccc2)CC1	/	/	/	1	/	55
NC(N)=N/N=C/c1ccc(OS(=O)(=O)c2ccccc2)cc1	/	/	/	0	/	-2
CC1SC(C)C(=O)N(CC(=O)NC2CCCCC2)C1=O (stereo not given)	/	/	/	0	/	-3
Cc1cccc(NC(=O)c2ccc(S(=O)(=O)N3CCCCC3)cc2)n1	/	/	0.36	/	/	12
COc1cc(CNn2cn[nH]c2=S)cc(Cl)c1OCc1ccccc1	-44	-18	0.15	-1	32	31
CCCCCC/C(=N/O)c1ccccn1	100*	-19	0.0075	-2	12	2
Cc1ccc(-n2c(C)nn(-c3ncc(C(F)(F)F)cc3Cl)c2=O)cc1	3	-16	0.64	0	9	-1
CCCCn1c(SCc2nc3ccccc3s2)nc2cc(S(N)(=O)=O)ccc21	-11	-3	0.96	2	40*	1
SMILES	BB579 growth dn	Yeast lifespan up	DAT uptake mod	RAM network inh	Measles CPE	WT yeast gro inh
CCc1ccc(N(C(=O)Cc2cccs2)C(C(=O)NC2CCCCC2)c2cn(C)nc2C)cc1 (stereo not given)	-55	7	0.051	8.5*	4	-6
OC(Cn1cncn1)(c1ccccc1)c1ccccc1	92*	-18	0.64	1	30	-2
COc1cc(S(=O)(=O)Nc2cccc(C)c2)ccc1N=Cc1c(C)[nH]n(-c2ccccc2)c1=O	-33	-5	/	8.5*	20	-12
CCOC(=O)CCCCCNC(=O)c1ccc(F)cc1F	/	/	-0.036	/	/	/
COc1ccc2cc(C(C)c3nc4ccccc4c(=O)n3N)ccc2c1 (stereo not given)	-48	31*	/	6	4	25
CC1CC2=C(NC(=S)NC2c2ccccc2F)/C(=C/c2ccccc2F)C1 (stereo not given)	/	/	/	2	/	80*
CCCCn1c(=O)[nH]c(=O)c2c1nc(-c1ccccc1F)n2Cc1ccccc1OC	/	/	/	1	/	27
COCCCNC(=O)CS(=O)Cc1nc(-c2cccc(OC)c2)oc1C (stereo not given)	-15	-4	1.4	0	39*	-24
COc1ccc(C(=O)c2ccc(N3CCN(C(=O)c4ccc(F)cc4)CC3)c(F)c2)cc1Br	-63	3	0.36	6	56*	43
CCCCN(CC)S(=O)(=O)c1ccc(C(=O)Nc2nnc(-c3cccs3)o2)cc1	-45	-12	-0.25	8.6*	1	12
CCOC(=O)C(NC(=O)CC)(Nc1ccccc1)C(F)(F)F (stereo not given)	-41	1	/	2	24*	0
c1cc2c(cc1C1CCCCC1)c1c3n2CCN=C3CCC1	24	/	0.6	0	3	93*
Cc1cccc(N2CCN(C(=O)C(Cc3ccccc3)n3cccc3)CC2)c1C (stereo not given)	6	-7	-0.12	7	3	69*
CCOC(=O)c1ccc2nc(NC(=O)C(C)C)sc2c1	-14	-20	0.55	0	3	1
Cc1ccc(C(C#N)c2ccc3c(C(F)(F)F)cc(C(F)(F)F)nc3n2)cc1 (stereo not given)	9	-1	-0.018	5	16	69*
COCCCNC(=O)c1c(N)n(/N=C/c2cccs2)c2nc3ccccc3nc12	-48	-12	0.38	8.7*	3	13
Cc1cc([N+](=O)[O-])nn1CCCC(=O)Nc1cc(Cl)ccc1Cl	/	/	/	1	/	-12
Cc1ccc(S(=O)(=O)/C(=C/Cl)NC(=O)c2ccccc2)cc1	23	-4	/	0	20	-34
CCn1nnnc1SCC(=O)N1c2ccccc2Sc2ccccc21	1	/	-1.3	0	28*	-7
CO/N=C(\Cn1ncc(NC2CCCCC2)c(Br)c1=O)c1ccc(Cl)cc1	-31	-5	0.49	2	12	71*
COc1cc(C=C(c2nc3ccccc3s2)c2nc3ccccc3s2)cc(OC)c1O	-18	-5	/	4	38	74*
CN1CCN(c2ccc(Cl)cc2NC(=O)c2ccc(S(=O)(=O)N(C)C)cc2)CC1	-26	-12	0.41	0	11	5
COc1ccc(C)cc1-n1nnnc1SC/C(O)=C(\C#N)c1nc2ccccc2[nH]1	-4	-2	0.03	9.1*	0	15
COC(=O)c1ccc(COC(=O)CCc2nc(-c3ccccc3)c(-c3ccccc3)o2)cc1	-37	-12	0.026	11*	20	21
Cc1c(C#N)c(NC(=O)C(C)C)n(Cc2ccccc2)c1C	/	/	/	2	/	0
OCCN(CCO)CC(O)COc1ccc(C23CC4CC(CC(C4)C2)C3)cc1 (stereo not given)	46*	-10	/	-2	5	95*
Cc1ccc2c(C(=O)N3CCN(c4ccccc4)CC3)cc(-c3cccnc3)nc2c1C	/	/	/	0	/	73*
Cc1sc(NC(=O)c2ccco2)c(C(c2cccnc2)N2CCCC2)c1C (stereo not given)	-51	-4	0.74	0	20	31
